Reference: paper PMC4824049 (Bioorganic & medicinal chemistry, 2015)
Entries after “also recorded” stand apart in the source; their conditions may differ. Blank lines part the entries; values can stand above or below the compound they belong to.

Tests used:
[1] = target: T1, cathepsin L (Homo sapiens, UniProt P07711); experiment: Cathepsin L reaction progress curves / reversibility; type: biochemical; details: separate experiments, Supplementary data
How it was run: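 No pre-incubation. Test compound at final 10, 5, 1, 0.5, 0.1, 0.01 and 0.005 µM was mixed with Z-FR-AMC (final 10 µM), and the reaction was started by adding cathepsin L in assay buffer. AMC fluorescence (ex 355/em 460 nm) was read every 30 s for 50 min.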

[2] = system: HUVECs; experiment: Cytotoxicity assay; type: cell-based, human; details: normal primary cells
How it was run: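 Pooled-donor HUVECs were grown on collagen-1-coated flasks in M200 with gentamycin, amphotericin B and low-serum growth supplement at 37 °C and 5% CO2, used at passage 5 or lower. Cells were seeded at 9,000/well for 24 h, then given ten-fold serial dilutions of test compound for 48 h. Plates were TCA-fixed and stained with 0.4% SRB for 30 min. Absorbance was read at 540 nm, normalised to 630 nm. GI50 came from at least two replicates, averaged over at least three experiments.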

[3] = system: C3H mammary carcinoma; experiment: Growth inhibition of C3H mammary carcinoma in CDF1 mice; type: in vivo; details: 20 mg/kg i.p., 5 daily treatments
[4] = system: MDA-MB-231 breast cancer cells; experiment: MDA-MB-231 cell migration assay; type: cell-based, human; details: 25 μM
How it was run: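 MDA-MB-231 cells (DMEM, 10% FBS, gentamycin) were trypsinised at 80% confluence and counted. Each insert (8 µm pores, no Matrigel) received 50,000 cells in DMEM with 2% DMSO and test compound at 25 or 10 µM; the lower chamber held DMEM with 10% FBS as chemoattractant. E-64 served as positive control. After 24 h at 37 °C and 5% CO2, migrated cells were methanol-fixed and Diff-stained. Values were normalised to 2% DMSO vehicle, in triplicate.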

[5] = target: human liver cathepsin L (Homo sapiens, UniProt P07711); experiment: Cathepsin L inhibition assay; type: biochemical; details: tested up to 10,000 nM
Sequence of human liver cathepsin L (P07711 114-288 limits assumed): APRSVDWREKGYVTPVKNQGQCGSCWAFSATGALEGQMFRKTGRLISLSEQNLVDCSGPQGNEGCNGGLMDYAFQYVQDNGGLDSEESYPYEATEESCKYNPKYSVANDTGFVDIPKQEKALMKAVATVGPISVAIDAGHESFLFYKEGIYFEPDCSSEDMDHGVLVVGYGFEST
Sequence of human liver cathepsin L (P07711 292-333 limits assumed): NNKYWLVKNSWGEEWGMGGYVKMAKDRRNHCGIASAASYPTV

[6] = target: Human liver Cathepsin B (Homo sapiens, UniProt P07858); experiment: Cathepsin B inhibition assay; type: biochemical
How it was run: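 Human liver cathepsin B was pre-incubated with the test compound for 5 min at 37 °C, then Z-RR-AMC was added. Fluorescence (ex 355/em 460 nm) was read over 5 min at 37 °C. IC50 was fitted from triplicate experiments.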

[7] = E/Z isomerization in solution followed by 1H NMR; type: physicochemical; details: acetone, one week; isolated as Z isomer
[8] = target: T1, cathepsin L; details: cited from earlier work

T1 sequence (P07711 114-288 limits assumed): as the sequence (P07711 114-288 limits assumed) above
T1 sequence (P07711 292-333 limits assumed): as the sequence (P07711 292-333 limits assumed) above

Compound: NC(=S)N/N=C(\c1ccccc1)c1cccc(C(=O)c2ccccc2)c1 [Compound 1, 3-Benzoylbenzophenone thiosemicarbazone]
reversibility of cathepsin L inhibition [1]: slowly reversible
cytotoxicity toward HUVECs (in words) [2]: low cytotoxicity; also recorded: very low cytotoxicity
tumor growth delay (in words) ([3]; C3H mammary carcinoma in CDF1 mice): showed efficacy in tumor growth delay; also recorded: modest, statistically relevant efficacy in tumor growth delay; also recorded: delayed growth in vivo
tolerability in mouse model ([3]; CDF1 mice bearing C3H mammary carcinoma): well-tolerated
increase in inhibition of migration compared with positive control E-64 [4]: greater than 2 fold

Compound: NC(=S)N/N=C(\c1ccc(F)cc1)c1cccc(C(=O)c2ccc(F)cc2)c1 [Compound 8, 1,3-Bis(4-fluorobenzoyl)benzene thiosemicarbazone]
cytotoxicity toward HUVECs (in words) [2]: low cytotoxicity; also recorded: very low cytotoxicity

activity against cathepsin L (in words) [5]: no activity
activity against cathepsin B (in words) [6]: inactive
Compound: NC(=S)N/N=C(\c1ccc(Br)cc1)c1cccc(/C(=N/NC(N)=S)c2ccc(Br)cc2)c1 [Compound 10, 1,3-Bis(4-bromobenzoyl)benzene bis-thiosemicarbazone]

activity against cathepsin L (in words) [5]: inactive
Compound: CC(C)Oc1ccc(C(=O)c2cccc(/C(=N/NC(N)=S)c3ccc(OC(C)C)cc3)c2)cc1 [Compound 14, 1,3-Bis(4-isopropoxybenzoyl)benzene thiosemicarbazone]

Compound: NC(=S)N/N=C(\c1cccc(O)c1)c1cc(Br)cc(C(=O)c2cccc(O)c2)c1 [Compound 31, 1,3-Bis(3-hydroxybenzoyl)-5-bromobenzene thiosemicarbazone]
cytotoxicity toward HUVECs (in words) [2]: very low cytotoxicity

reversibility of cathepsin L inhibition [1]: slowly reversible
isomerization on standing in solution [7]: did not isomerize
Compound: NC(=S)N/N=C(\c1cc(Br)cc(C(=O)c2ccccc2F)c1)c1ccccc1F [Compound 32, 1,3-Bis(2-fluorobenzoyl)-5-bromobenzene thiosemicarbazone]
cytotoxicity toward HUVECs (in words) [2]: low cytotoxicity; also recorded: very low cytotoxicity

Compound: NC(=S)NN=C(c1cccc(O)c1)c1cccc(Br)c1 [X, (3-bromo-3′-hydroxybenzophenone) thiosemicarbazone]
kinetic analysis of cathepsin L inhibition [8]: time-dependent and slowly reversible
